Screening results (PubChem BioAssay)
Efflux pump inh: inhibitors of Candida antifungal efflux pumps expressed in yeast; hit rate 0.44% among 330,000; AID 485275; inhibition, % at 10 µM; S. cerevisiae Candida pump triplex, Nile Red efflux;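 active = plate passing quality check with inhibition over a set limit, or well fluorescence over plate mean plus 4 SD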;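 note: Nile Red retained in pooled yeast measured as flow cytometry median fluorescence; 0% = buffer negative control and 100% = Enniatin B positive control; higher means more Nile Red kept so more efflux inhibition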
FN deposit inh: fibronectin deposition inhibition; AH1F fibroblasts, Alexa488-fibronectin deposition fluorescence, overnight; inhibition, % at 12.6 µM; hit rate 0.086% among 350,000; AID 743247;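 active = mean inhibition across replicates of 30% or more, regardless of how many single replicates reach that level; inconclusive = mean under 30% yet at least half of replicates reach 30%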;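 note: positive control wells lacked labelled fibronectin entirely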
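Schedule: 1 h cell adhesion before compound, then overnight fibronectin incubation; test system: AH1F fibroblast monolayer depositing Alexa488-labelled fibronectin into matrix; quantity: 10000 AH1F cells per well; probe or stimulus: fluorescent fibronectin at 24 nM final; signal: fluorescence, ex 485 nm, em 525 nm; evaluation: percent inhibition as loss of matrix-bound fibronectin fluorescence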
SR-BI uptake up: SR-BI HDL lipid transfer activation; AID 504775; activation, % at 12.5 µM; CHO ldlA[mSR-BI] cells, DiI-HDL uptake fluorescence, 3 h; 100 = double the neutral-control signal; hit rate 0.096% among 320,000;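 active = mean replicate activation of at least 60% and every replicate at or above 60%; inconclusive = mean or all-replicate condition met, but not both; inactive = mean below 60% and not all replicates reaching 60%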;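 note: 0% = median plate neutral-control signal and 100% = twice that signal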
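System: LDL receptor-deficient CHO ldlA cells overexpressing murine SR-BI | Timing: 3 h uptake period with compound, 37 °C | Medium: HEPES-buffered (25 mM, pH 7.4) F12 plus 0.5% BSA | Dosing: Single-point compound dose | Signal: Bottom-read fluorescence, 550/595 nm | Read-out: Retained DiI signal reflecting DiI-HDL uptake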
SR-BI DiI inh: blocks mouse SR-BI lipid uptake from DiI-HDL; Q61009; ldlA[mSR-BI] CHO cells, DiI-HDL uptake fluorescence, 3 h; hit rate 0.96% among 320,000; inhibition, % at 12.5 µM; AID 488896;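 active = mean replicate inhibition of at least 70% and a set share of replicates each scoring 70 or more; inconclusive = meets just one of the two criteria; inactive = fails both criteria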;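 note: 0% = median of neutral control wells and 100% = median of positive control wells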
Target sequence (Q61009 whole entry, looked up): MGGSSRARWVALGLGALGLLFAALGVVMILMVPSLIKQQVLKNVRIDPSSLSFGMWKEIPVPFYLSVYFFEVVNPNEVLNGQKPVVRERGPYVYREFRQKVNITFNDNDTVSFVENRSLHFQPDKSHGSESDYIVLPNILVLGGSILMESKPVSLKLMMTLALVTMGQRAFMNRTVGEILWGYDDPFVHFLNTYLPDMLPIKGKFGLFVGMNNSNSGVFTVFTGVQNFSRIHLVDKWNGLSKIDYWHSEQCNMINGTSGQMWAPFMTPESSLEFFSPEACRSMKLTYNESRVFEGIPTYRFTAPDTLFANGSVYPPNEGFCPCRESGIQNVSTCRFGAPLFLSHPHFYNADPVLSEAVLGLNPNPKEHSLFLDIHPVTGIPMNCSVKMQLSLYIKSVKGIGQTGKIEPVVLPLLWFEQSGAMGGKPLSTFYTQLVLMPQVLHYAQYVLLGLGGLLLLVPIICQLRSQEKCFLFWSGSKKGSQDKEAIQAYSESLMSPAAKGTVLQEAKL
CaV13 FRET inh: Disruptors of the CACNA1D IQ motif to Ca2+-dependent inactivation inhibitor domain association, primary screening, Förster resonance energy transfer in intact living … | hit rate 0.098% among 340,000 | inhibition, % at 12.3 µM | HEK cells, CFP/YFP FRET ICDI-IQ, plate reader, 10 min; percent FRET-ratio fall versus neutral wells | AID 743397;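 active = mean replicate inhibition of at least 30% and at least 1% of replicates passing that level; inconclusive = only one of the two criteria is met; inactive = neither criterion is met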;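 note: 0% = median of the neutral control wells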
* marks the source's active call; other numbers are inactive results; ? = inconclusive; nt = no result shown; + = active, no number. Shown are actives, neighbours in structure and some others; about 1.2% of the full set was active somewhere.

SMILES	Efflux pump inh	FN deposit inh	SR-BI uptake up	SR-BI DiI inh	CaV13 FRET inh
COc1cccc(C(=O)Nc2ccc3c(c2)C(=O)N(C)C[C@H](OC)[C@@H](C)CN(C)[C@H](C)CO3)c1	nt	-7	nt	nt	nt
COc1ccc(NC(=O)/C(C#N)=C/c2c(C)nn(-c3ccc(F)cc3)c2Cl)cc1OC	0	3	-76	76*	-5
O=C(C1CCN(c2nnc(-n3cccc3)s2)CC1)N1CCN(c2cccc(C(F)(F)F)c2)CC1	0	nt	-72	72*	nt
Cc1cc(NC(=O)CN2C(=O)c3ccccc3S2(=O)=O)no1	0	7	10	-10	-5
COc1ccc(C(=O)Nc2ccc(NC(=O)c3cc(OC)c(OC)c(OC)c3)cn2)cc1	0	2	-77	77*	-4
COCC(=O)Nc1ccc2c(c1)[C@H]1C[C@H](CC(=O)NCc3ccccc3)O[C@@H](CO)[C@H]1O2	nt	-6	nt	nt	nt
C[C@@H]1CCCCO[C@H](CN(C)C(=O)Nc2ccc(F)cc2)[C@H](C)CN([C@H](C)CO)C(=O)c2cc(NC(=O)CCC(F)(F)F)ccc2O1	nt	-2	nt	nt	nt
COc1ccccc1/C=N/NC(=O)c1cccc2ccccc12	0	2	-77	77*	-2
CCc1sc(C(=O)Nc2ccc(N3CCOCC3)cc2)cc1C	0	-3	-75	75*	-6
COc1ccc(CCNC(=O)CSc2cn(Cc3cccc(C)c3)c3ccccc23)cc1OC	0	11	-54	54	49*
COc1ccc(N)cc1-n1c(C)ccc1C	0	4	6	-6	-5
Cc1ccccc1NC(=O)CSc1nc(Nc2ccccc2)nc(N2CCOCC2)n1	0	nt	-81	81*	-7
CC[C@H]1CC=CC[C@H](C)Oc2ccccc2C(=O)N(C)[C@H](C(C)C)C(=O)N1 (mixture of isomers)	nt	-8	nt	nt	nt
COCCOC(=O)C(C#N)c1nc2ccccc2nc1N1CCN(Cc2ccccc2)CC1 (configuration not stated)	0	nt	-38	38	nt
COc1ccc(Cl)cc1NC(=O)C1CCN(C(=O)C2CC(=O)N(c3ccc(C)cc3)C2)CC1 (configuration not stated)	0	2	-89	89*	-3
C[C@H]1CN([C@@H](C)CO)S(=O)(=O)c2ccc(C3=CCCCC3)cc2O[C@@H]1CN(C)C(=O)Cc1ccncc1	nt	-7	nt	nt	nt
CC(C)CNC(=O)c1cccc(NC(=O)c2ccc3c(c2)C(=O)N(C)C3=O)c1	0	3	-81	81*	-6
CCOc1ccc(C(=O)n2cc(C(=O)OC)c3ccccc32)cc1OCC	0	3	-81	81*	-3
CC(=O)N(C)C[C@H]1Oc2ccc(N(C)C)cc2C(=O)N(C)C[C@@H]1C	nt	6	nt	nt	nt
CC1CCN(CC(O)COC2CC(C)CCC2C(C)C)CC1 (configuration not stated)	0	2	11	-11	-4
CCOC(=O)N/N=C/c1ccc(OCCSc2ccc(Cl)cc2)c(OCC)c1	0	0	-74	74*	-4
Nc1c(-c2ccccn2)cnn1-c1nc(-c2ccc(F)cc2)cs1	0	nt	-66	66	-6
C[C@@H]1CCCCO[C@H](CN(C)S(=O)(=O)c2cn(C)cn2)[C@@H](C)CN([C@@H](C)CO)C(=O)c2cc(NC(=O)Nc3ccccc3)ccc2O1	nt	2	nt	nt	nt
Cc1nc(N2CCC(C)CC2)c2c(C)c(C(=O)Nc3ccc(C(F)(F)F)cc3)sc2n1	0	-1	-75	75*	6
C/C(=N/Nc1nc(-c2ccc(Cl)cc2)cs1)c1cccs1	0	1	-79	79*	-4
SMILES	Efflux pump inh	FN deposit inh	SR-BI uptake up	SR-BI DiI inh	CaV13 FRET inh
C/C(=C\C(=O)c1ccccc1)NNC(=O)c1ccc(Cl)cc1	0	8	-91	91*	-5
Cc1ccc(C)n1-c1ccc(C#N)cn1	0	4	3	-3	9
CN(C)C(=O)CCc1ccc2c3c([nH]c2c1)[C@]1(CCC2CCCC2)[C@@H](C(=O)N2CCOCC2)C[C@H](CC(=O)NCc2cccc(C(F)(F)F)c2)C(=O)N1CC3	0	nt	35	-35	-6
CCC(=O)Nc1ccc2c(c1)OC[C@@H](C)N(CC1CCCCC1)C[C@@H](C)[C@@H](OC)CN(C)C2=O	nt	10	nt	nt	nt
COc1ccccc1S(=O)(=O)N1CC[C@H]2[C@H](CO)Nc3ccc(-c4ccccc4F)cc3[C@H]21	nt	25	nt	nt	nt
C[C@@H]1CN([C@H](C)CO)C(=O)c2cc(-c3ccc(F)cc3)cnc2O[C@@H]1CN(C)C(=O)NC1CCCC1	nt	-2	nt	nt	nt
COc1ccc(-n2c(C)cc(-c3csc(N)n3)c2C)cc1	0	0	-6	6	-10
NC(=S)N/N=C1\CCOc2ccc(Cl)cc21	0	-4	-73	73*	-5
N#C/C(=C\c1ccc(N2CCCCC2)o1)C(=O)Nc1cccc(Br)c1	0	-304	-99	99*	-6
CC(=O)Nc1ccc(C(=O)N/N=C/c2ccccc2OCc2ccccc2)cc1	0	4	-79	79*	5
Cc1ccc(S(=O)(=O)c2nc(-c3ccccc3)oc2NCCCN2CCOCC2)cc1	nt	-1	14	-14	-5
COc1cccc(OC)c1C(=O)N1CCN(Cc2ccccc2C)CC1	0	nt	67*	-67	nt
Cc1nc(N2[C@H](CO)[C@H](c3ccccc3)[C@H]2CNCC2CCCC2)sc1C	nt	-5	nt	nt	nt
O=C(O)CCN1C(=O)NC2(CCCC2)C1=O	0	4	-12	12	-3
COc1ccc(-c2cc(=Nc3c(C)n(C)n(-c4ccccc4)c3=O)c3ccccc3o2)cc1	0	2	-42	42	-17
CCc1nc(SCC(=O)c2ccc3c(c2)OCCO3)c2ccccc2n1	0	nt	-47	47	-5
COC(=O)C1=C(C)NC(=O)NC1c1ccc(OC)c(OC)c1 (configuration not stated)	nt	-10	nt	nt	-4
COc1ccccc1C(=O)Nc1ccc(Oc2nnc(-c3ccc(C)cc3)c3ccccc23)cc1	0	-6	-84	84*	-18
C[C@@]12C(=O)OC(=O)[C@]1(C)C1CCC2O1	0	41*	-89	89*	-5
COc1ccc(C(=O)Nc2ccc(NC(=O)c3ccccc3OC)nc2)cc1	0	4	-79	79*	-2
COC(=O)C[C@H]1CC[C@@H]2[C@@H](COc3ccc(NC(=O)c4ccccc4OC)cc3C(=O)N2C)O1	nt	-6	nt	nt	nt
Cc1ccc(S(=O)(=O)N2CCC(C(=O)NNC(=O)c3ccccc3O)CC2)cc1C	0	13	-72	72*	-15
